The values that follow come from ChEMBL document CHEMBL1212774, “In vitro activity of fosfomycin against blaKPC-containing Klebsiella pneumoniae isolates, including those nonsusceptible to tigecycline and/or colistin” (2010).

Assay type in all cases: functional
The test system of experiment [1] is Klebsiella pneumoniae. Briefly: Antimicrobial activity against Klebsiella pneumoniae isolate KpKPC expressing multidrug-resistant blaKPC gene assessed as susceptible isolates by Etest. The gist of the method: (§1)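 Etest of fosfomycin MICs, with MICs rounded up to the next doubling concentration (e.g., 48 to 64 μg/ml). E. coli ATCC 25922 and P. aeruginosa ATCC 27853 included as controls. Isolates categorised as susceptible or resistant.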

For experiment [2], the system named is Klebsiella pneumoniae. Kind of experiment: Antimicrobial activity against Klebsiella pneumoniae isolate KpKPC expressing multidrug-resistant blaKPC gene assessed as susceptible isolates by disk diffusion method. The gist of the method:
(§2)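 Fosfomycin disk diffusion with inhibition zone diameters read in mm and interpreted as susceptible, intermediate or resistant. E. coli ATCC 25922 and P. aeruginosa ATCC 27853 run as controls.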
(In general: In agar diffusion tests the substance spreads into inoculated agar from a disc or well.)

Experiment [3] deals with Klebsiella pneumoniae. Briefly: Antimicrobial activity against Klebsiella pneumoniae isolate KpKPC expressing multidrug-resistant blaKPC gene assessed as resistant isolates by Etest. The gist of the method:
as §1

In experiment [4] the test system is Klebsiella pneumoniae. Briefly: Antimicrobial activity against Klebsiella pneumoniae isolate KpKPC expressing multidrug-resistant blaKPC gene assessed as resistant isolates by disk diffusion method. The gist of the method: as §2

With `C[C@@H]1O[C@@H]1P(=O)(O)O` [FOSFOMYCIN], the Activity in the experiment with Klebsiella pneumoniae [1] was found to be 61.8%; in the experiment on Klebsiella pneumoniae [2] it was 63.2%; in the experiment with Klebsiella pneumoniae [3], 14.7%; in the experiment on Klebsiella pneumoniae [4], 2.9%.
